Experimental data from different studies.
Protocols differ between the studies behind these lines.
BCL2L1: Bcl-2-like protein 1 (BCL2L1, Homo sapiens, UniProt Q07817)
CNR1: Cannabinoid receptor 1 (CNR1, Homo sapiens, UniProt P21554)
PPO3: PPO3 (Agaricus bisporus, UniProt C7FF04)

CN1CCC(CNc2ccc3ncc(-c4cccc(OC(F)(F)F)c4)n3n2)CC1
IC50 (5-hydroxytryptamine receptor 2A (HTR2A, Homo sapiens, UniProt P28223); calcium signal; antagonist): 3500 nM

C[C@]12C=CC(=O)N[C@@H]1CC[C@@H]1[C@@H]2CC[C@]2(C)[C@@H](C(=O)Nc3cc(C(F)(F)F)ccc3C(F)(F)F)CC[C@@H]12
IC50 (3-oxo-5-alpha-steroid 4-dehydrogenase 1 (SRD5A1, Homo sapiens, UniProt P18405); enzyme activity in cells; inhibitor): 16 nM

CCCNS(=O)(=O)Nc1ncnc(OCCOc2ncc(Br)cn2)c1-c1ccc(Br)cc1
IC50 (Endothelin-1 receptor (EDNRA, Homo sapiens, UniProt P25101); ligand displacement; radioligand; cell membranes): 0.43 nM

CCc1ccc(Cn2nnc3c4ccc(F)cc4c(=O)[nH]c32)cc1
IC50 (Poly [ADP-ribose] polymerase 1 (PARP1, Homo sapiens, UniProt P09874); enzyme activity; inhibitor; fluorescence): > 10000 nM

Cc1c(-c2ccc(N3CCc4cccc(C(=O)Nc5nc6ccccc6s5)c4C3)nc2C(=O)NCCOCCOCCOCCNc2cccc3c2C(=O)N(C2CCC(=O)NC2=O)C3=O)cnn1CC12CC3CC(CC(C3)C1)C2 (centres unmarked)
Ki (BCL2L1; ligand displacement; AlphaScreen): 0.15 nM

O=C1Nc2ccc(I)cc2/C1=C/c1cc(Br)c(O)c(Br)c1
IC50 (Serine/threonine-protein kinase A-Raf (ARAF, Homo sapiens, UniProt P10398); enzyme activity; inhibitor): 12.6 nM

COC(=O)c1ccc(NC(=O)c2sc3nc(C)cc(C)c3c2N)cc1
Ki (Adenosine receptor A2a (ADORA2A, Homo sapiens, UniProt P29274); ligand displacement; radioligand): 3310 nM

CCN(CCOCCOCCOCCNc1cccc2c1C(=O)N(C1CCC(=O)NC1=O)C2=O)CC[C@H](CSc1ccccc1)Nc1ccc(S(=O)(=O)NC(=O)c2ccc(N3CCN(CC4=C(c5ccc(Cl)cc5)CCC(C)(C)C4)CC3)cc2)cc1S(=O)(=O)C(F)(F)F (some centres unmarked)
Ki (BCL2L1; ligand displacement; AlphaScreen): 0.38 nM

CC(C)[C@@H](CN1CCc2ccccc2C1)NC(=O)c1cccc(-c2cccc(C#N)c2)c1
Ki (Mu-type opioid receptor (Oprm1, Mus musculus, UniProt P42866); ligand displacement; radioligand): 4110 nM

Cn1cc(C2=C(c3cn(CCCSC(=N)N)c4ccccc34)C(=O)NC2=O)c2ccccc21
IC50 (Serine/threonine-protein kinase VRK2 (VRK2, Homo sapiens, UniProt Q86Y07); enzyme activity; inhibitor): 26900 nM

O=C(O)c1cc(-c2ccc(-n3ccnn3)cc2)c2ccc(-c3ccc(C(F)(F)F)cc3)cc2c1
Ki (Sigma non-opioid intracellular receptor 1 (SIGMAR1, Homo sapiens, UniProt Q99720); cell-free assay; radioligand): 3900 nM

O=c1c(NCCc2ccc(Cl)cc2Cl)c(Nc2ccc(Cl)cc2)c1=O
IC50 (CNR1; calcium signal; antagonist; fluorescence): > 10000 nM

CN(C)C(=O)c1cc2cnc(Nc3ccc(C(=O)NCCCCCCOc4cccc5c4C(=O)N(C4CCC(=O)NC4=O)C5=O)cc3)nc2n1C1CCCC1 (centres unmarked)
Kd (Aurora kinase B (AURKB, Homo sapiens, UniProt Q96GD4); binding; competition with immobilised ligand): 160 nM

O=c1[nH]c(=O)c(Cc2cccc(C(F)(F)F)c2)c([C@H]2CC[C@H](c3ccccc3)CC2)[nH]1
IC50 (UDP-glucuronosyltransferase 1A3 (UGT1A3, Homo sapiens, UniProt P35503); enzyme activity; inhibitor): > 20000 nM

O=C(NO)c1ccc(Cn2cnc3c(Nc4cccc([N+](=O)[O-])c4)ncnc32)cc1
IC50 (Histone deacetylase 2 (HDAC2, Homo sapiens, UniProt Q92769); enzyme activity; inhibitor; fluorescence): 167 nM

Cc1c(-c2ccc(N3CCc4cccc(C(=O)Nc5nc6ccccc6s5)c4C3)nc2C(=O)NCCOCCOCCOCCO)cnn1CC12CC3CC(CC(C3)C1)C2
Ki (BCL2L1; ligand displacement; AlphaScreen): 0.0112 nM

CC1(C)CCC(c2ccc(Cl)cc2)=C(CN2CCN(c3ccc(C(=O)NS(=O)(=O)c4ccc(N[C@H](CCN(CCOCCOCCOCCNc5cccc6c5C(=O)N(C5CCC(=O)NC5=O)C6=O)C5CCC5)CSc5ccccc5)c(S(=O)(=O)C(F)(F)F)c4)cc3)CC2)C1 (some centres unmarked)
Ki (BCL2L1; ligand displacement; AlphaScreen): 9.02 nM

CCNC(=O)c1nc(N2CCc3cccc(C(=O)Nc4nc5ccccc5s4)c3C2)ccc1-c1cnn(CC23CC4CC(CC(C4)C2)C3)c1C
Ki (BCL2L1; ligand displacement; AlphaScreen): 1.32 nM

O=c1c(NCCc2ccc(Cl)c(Cl)c2)c(Nc2ccc(Cl)cc2)c1=O
IC50 (CNR1; calcium signal; antagonist; fluorescence): 1510 nM

Cc1ccccc1NC(=O)CSc1nc2ccccc2cc1C=Nn1c(S)nnc1-c1ccccc1
IC50 (PPO3; enzyme activity; inhibitor): > 50000 nM

Cc1ncsc1-c1ccc([C@H](C)NC(=O)[C@@H]2C[C@@H](O)CN2C(=O)[C@@H](NC(=O)CCCCCCCNC(=O)c2nc(N3CCc4cccc(C(=O)Nc5nc6ccccc6s5)c4C3)ccc2-c2cnn(CC34CC5CC(CC(C5)C3)C4)c2C)C(C)(C)C)cc1
Ki (BCL2L1; ligand displacement; AlphaScreen): 1.31 nM

O=C(CSc1nc2ccccc2cc1C=Nn1c(S)nnc1-c1ccccc1)Nc1ccccc1
IC50 (PPO3; enzyme activity; inhibitor): > 50000 nM

CCS(=O)(=O)NC(=O)c1nc(N2CCc3cccc(C(=O)Nc4nc5ccccc5s4)c3C2)ccc1-c1cnn(CC23CC4CC(CC(C4)C2)C3)c1C
Ki (BCL2L1; ligand displacement; AlphaScreen): 0.0142 nM
